This note sets out measurements from article PMC6500731 (Clinical cancer research : an official journal of the …, 2018).

Read-outs that look alike come from different tables or passages of the source.

The target of data set [1] is bacterial chaperonin GroEL (Escherichia coli, UniProt P0A6F5). Kind of data set: Malachite green ATP hydrolysis counter-screen, GroEL. It counts as biochemical. (A counterscreen serves to expose hits that act by an unwanted route or on another target.)
In data set [2] the test system is Non-Hodgkin Lymphoma cell lines. Put plainly: Viability assay. The format is cell-based.
In data set [3] the test system is DLBCL cell lines. Put plainly: Apoptosis assay. The format is cell-based. The essentials: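 Flow-cytometric cell death: DLBCL cell lines treated as indicated for 24 h, alone or combined with the PERK inhibitor GSK2606414 or with 200 nM ISRIB. Cells washed once in ice-cold PBS, then co-stained with PE-Annexin V and 7-aminoactinomycin D. Mean ± SEM, n=3 biological replicates; unpaired two-tailed t-tests.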

Data set [4] concerns normal human peripheral-blood mononuclear cells. Kind of data set: Potency against normal peripheral-blood mononuclear cells. It counts as cell-based. The following applies: Fig. S1B.
Data set [5] relates to OCI-Ly3 cells. Kind of data set: Polysome profiling. The following applies: OCI-Ly3, 2 μM elatol. The format is cell-based.
The test system of data set [6] is eIF2α-S51 A/A and S/S MEFs. Kind of data set: Viability. It counts as cell-based, Murine. The following applies: Mus musculus, 72 h.
A short description of data set [7]: Tolerability in non-tumor bearing SCID mice. The note with it: for tolerability: non-tumor bearing SCID mice. The format is in vivo. In short, it runs like this: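 Non-tumor-bearing female SCID mice, 8–10 weeks old, dosed i.p. daily for 5 days at 10, 20 or 30 mg/kg and monitored for weight and activity. Complete blood counts (white blood cells, hemoglobin, platelets) measured on a Hemavet950. For 20 mg/kg: mean ± SEM, n=17 vehicle and 7 treated.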

bacterial chaperonin GroEL, sequence (P0A6F5 whole entry): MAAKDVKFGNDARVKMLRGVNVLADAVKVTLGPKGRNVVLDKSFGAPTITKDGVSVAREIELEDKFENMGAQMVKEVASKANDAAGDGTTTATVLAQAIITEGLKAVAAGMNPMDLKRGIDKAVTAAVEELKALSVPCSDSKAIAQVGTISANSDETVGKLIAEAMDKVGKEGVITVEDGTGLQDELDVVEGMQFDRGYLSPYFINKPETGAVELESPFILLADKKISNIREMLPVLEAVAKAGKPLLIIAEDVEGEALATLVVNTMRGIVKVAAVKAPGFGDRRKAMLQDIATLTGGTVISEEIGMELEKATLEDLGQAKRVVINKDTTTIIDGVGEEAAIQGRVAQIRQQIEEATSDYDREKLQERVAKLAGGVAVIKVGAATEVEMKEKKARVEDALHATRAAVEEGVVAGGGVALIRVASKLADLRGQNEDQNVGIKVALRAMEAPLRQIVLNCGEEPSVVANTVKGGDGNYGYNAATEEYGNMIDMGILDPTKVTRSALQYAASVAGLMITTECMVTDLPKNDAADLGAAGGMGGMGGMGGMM

Take `C=C1C[C@H](O)[C@H](Br)C(C)(C)[C@@]12CCC(C)=C(Cl)C2` [elatol]: the “activity against ATP hydrolysis by GroEL” value in data set [1] was “no activity”. The “toxic concentration in the preliminary screen of cancer cell lines” value in data set [2] (preliminary screen) is recorded as “less than 1 μM”. In addition, the “fold less potent than silvestrol” value in data set [2] (sensitive tumor cells in vitro) is 5–10 fold. Also, in data set [3] (OCI-Ly3 cells, combination with 200 nM ISRIB), the “effect of ISRIB on elatol's toxicity” value is recorded as “no effect”. For the same compound, the “effect of PERK inhibitor GSK2606414 on elatol's potency” value in data set [3] (annexin V staining, 24 hours, combination with PERKi) is given as “no significant reversal”. Further, in data set [3] (by 24 hours, most sensitive DLBCL line), the apoptosis entry was “greater than 50%”. For the same compound, the “potency against normal PBMC relative to tumor lines” value in data set [4] is recorded as “less potent”. Also, the polysome translation result in data set [5] (16 hours) is on record as “complete elimination of polysome translation”; in data set [5] (two-hour treatment), “moderately reduced polysome translation”. Also, the IC50 in data set [6] (read-out: IC50, viability, eIF2α-S51 A/A MEFs, 72 hour) is 1030 nM; in data set [6] (read-out: IC50, viability, eIF2α-S51 S/S MEFs, 72 hour), 1400 nM. Further, the tolerability entry in data set [7] (10 mg/kg daily x 5 days i.p.) was “neither 10 mg/kg nor 20 mg/kg resulted in signs of toxicity”; in data set [7] (20 mg/kg daily x 5 days i.p.), “neither 10 mg/kg nor 20 mg/kg resulted in signs of toxicity”; in data set [7] (30 mg/kg daily i.p., stopped after three days) it was “weight loss and reduced animal activity”. Moreover, the “Day 5 complete blood counts versus vehicle” value in data set [7] (20 mg/kg daily for 5 days) is “no differences”.
